This passage reports MIC results from ChEMBL document CHEMBL4118025, “ent-Abietane and Tigliane Diterpenoids from the Roots of Euphorbia fischeriana and Their Inhibitory Effects against Mycobacterium smegmatis” (2017).

Molecules are shown by their SMILES. Values after ≈ are worked out from the molar mass of the structure shown.

For this assay, the system named is Mycolicibacterium smegmatis. Description: Antimycobacterial activity against Mycobacterium smegmatis after 24 hrs by microplate alamar blue assay. It counts as functional. In short, it runs like this: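 Alamar blue viability read-out in 96-well microplates, following an earlier described method; test materials dissolved in DMSO at an initial 0.4 mg/mL; kanamycin positive control at 0.1 mg/mL; M. smegmatis strain preincubated 48 h before incubation with test materials.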
On the technique in general: Resazurin is reduced to fluorescent resorufin, in cell work by metabolically active cells.
What is called MIC is the lowest concentration that inhibits growth of the organism. High values mean a less susceptible organism, low ones a more susceptible organism. The compound `CC(=O)O[C@@]12[C@H](O)[C@@H](C)[C@@]3(O)[C@@H](C=C(CO)C[C@]4(O)C(=O)C(C)=C[C@@H]34)[C@@H]1C2(C)C` yielded a minimal inhibitory concentration (MIC) of over 400 µg/mL.
The figure for `CC1=C2C(=C[C@H]3[C@]4(C)CCCC(C)(C)[C@H]4CC[C@]34O[C@H]24)OC1=O` is over 400 µg/mL.
The compound `CC1(C)CCC[C@]2(C)[C@@H]1CC[C@@]13O[C@@H]1C1=C(CO)C(=O)OC1=C[C@@H]23` came in with an MIC of 100 µg/mL (≈ 303 µM).
On to `CC1(C)CCC[C@]2(C)[C@@H]1CC[C@@]13O[C@@H]1C1=C(CO)C(=O)O[C@]14O[C@@H]4[C@@H]23`, for which the lowest concentration to inhibit growth (MIC) was 1.5 µg/mL (≈ 4.33 µM).
The figure for `CC1=C2[C@@H](O)[C@@]3(O)CC[C@@H]4C(C)(C)CCC[C@@]4(C)[C@@H]3[C@@H](O)[C@H]2OC1=O` is over 400 µg/mL; for `CC(=O)O[C@@]12C[C@@H](C)[C@@]3(O)[C@@H](C=C(CO[C@@H]4O[C@H](CO)[C@@H](O)[C@H](OC(=O)c5cc(O)c(O)c(O)c5)[C@H]4O)C[C@]4(O)C(=O)C(C)=C[C@@H]34)[C@@H]1C2(C)C` it is over 400 µg/mL.
The figure for `CC(=O)O[C@@]12C[C@](C)(O)[C@H]3[C@@H](C=C(CO)C[C@]4(O)C(=O)C(C)=C[C@@H]34)[C@@H]1C2(C)C` is over 400 µg/mL; for `CC1=C2[C@@H](OC1=O)C(=O)[C@H]1[C@]3(C)CCCC(C)(C)[C@H]3CC[C@@]1(O)[C@H]2O` it is 300 µg/mL (≈ 861 µM).
The figure for `CC1(C)C(=O)CC[C@]2(C)[C@@H]1C[C@H](O)C1=CC3=C(CO)C(=O)O[C@@H]3[C@@H](O)[C@H]12` is over 400 µg/mL; for `CC(=O)O[C@@]12C[C@@H](C)[C@@]3(O)[C@@H](C=C(CO[C@@H]4O[C@H](CO)[C@@H](OC(=O)c5cc(O)c(O)c(O)c5)[C@H](O)[C@H]4O)C[C@]4(O)C(=O)C(C)=C[C@@H]34)[C@@H]1C2(C)C` it is over 400 µg/mL.
The compound `CC1=C2C=C3[C@@H](O)C[C@@H]4C(C)(C)CCC[C@@]4(C)[C@@H]3[C@@H](O)[C@@]2(O)OC1=O` yielded an MIC of 400 µg/mL (≈ 1150 µM).
The figure for `CC1(C)CCC[C@]2(C)[C@@H]1CCC1=CC3=C(CO)C(=O)O[C@]3(O)[C@H](O)[C@H]12` is 200 µg/mL (≈ 574 µM); for `CC(=O)O[C@@]12C[C@@H](C)[C@@]3(O)[C@@H](C=C(C=O)C[C@]4(O)C(=O)C(C)=C[C@@H]34)[C@@H]1C2(C)C` it is over 400 µg/mL; for `CC1=C[C@H]2[C@@]3(O)[C@H](C)CC(=O)[C@@H](C(C)C)[C@@H]3C=C(CO)C[C@]2(O)C1=O` it is over 400 µg/mL.
The figure for `CC1(C)CCC[C@]2(C)[C@@H]1CC[C@]1(O)[C@H](O)C3=C(CO)C(=O)OC3=C[C@@H]21` is over 400 µg/mL; for `CC1(C)CCC[C@]2(C)[C@@H]1C[C@H](O)C1=CC3=C(CO)C(=O)O[C@]3(O)[C@H](O)[C@H]12` it is over 400 µg/mL.
In turn, `CC(=O)O[C@@]12C[C@@H](C)[C@@]3(O)[C@@H](C=C(C(=O)O)C[C@]4(O)C(=O)C(C)=C[C@@H]34)[C@@H]1C2(C)C` showed a minimum inhibitory concentration (MIC) of over 400 µg/mL.
The figure for `CC1(C)C(=O)CC[C@]2(C)[C@@H]1CCC1=CC3=C(CO)C(=O)O[C@@H]3[C@@H](O)[C@H]12` is over 400 µg/mL.
The figure for `CC(=O)O[C@@]12C[C@@H](C)[C@@]3(O)[C@@H](C=C(CO[C@@H]4O[C@H](CO)[C@@H](O)[C@H](O)[C@H]4O)C[C@]4(O)C(=O)C(C)=C[C@@H]34)[C@@H]1C2(C)C` [FISCHEROSIDES A] is over 400 µg/mL.
For the compound `NC[C@H]1O[C@H](O[C@H]2[C@H](O)[C@@H](O[C@H]3O[C@H](CO)[C@@H](O)[C@H](N)[C@H]3O)[C@H](N)C[C@@H]2N)[C@H](O)[C@@H](O)[C@@H]1O` [KANAMYCIN], 10 µg/mL (≈ 20.6 µM) was the least that counted as inhibitory (MIC).
The figure for `CC(=O)O[C@@]12C[C@@H](C)[C@@]3(O)[C@@H](C=C(CO)C[C@]4(O)C(=O)C(C)=C[C@@H]34)[C@@H]1C2(C)C` [PROSTRATIN] is over 400 µg/mL.
